Measured values of several laboratories.
Each line is one published result; the experiments were not run side by side.
Target: Serine/threonine-protein kinase WNK4 (WNK4, Homo sapiens, UniProt Q96J92)

Compound	observed	technique	concentration	remaining binding [%]
C[C@@H]1CCN(c2nccc(-c3cnn4ncccc34)n2)C1	binding	–	1 µM	100
C=CC(=O)N1CCC(C(=O)NCC(=O)N2CCN(c3nc(-c4cnc(N)nc4C(F)F)nc(N4CCOCC4)n3)CC2)CC1	binding	competition with immobilised ligand	1 µM	92
COc1cnc(Nc2cccc(S(N)(=O)=O)c2)nc1N1CCN(c2ccccc2)CC1	binding	competition with immobilised ligand	1 µM	82
N[C@@H]1CCN(c2nccc(-c3cnn4ncccc34)n2)C1	binding	–	1 µM	100
C[C@@H](c1ccc(-n2cnc3c(N)ncnc32)cc1)N1CCc2nn(C)c(Cc3ccccc3)c2C1=O	binding	competition with immobilised ligand	0.1 µM	75
CC(=O)N1CCC(c2ccc(C(=O)NC(=N)N)cc2C(F)(F)F)CC1	cell-free assay	competition with immobilised ligand	1 µM	100
COc1ccnn2ncc(-c3ccnc(N(C)C)n3)c12	binding	–	1 µM	100
O=C(Nc1c[nH]nc1C(=O)NC1CCNCC1)c1cc(F)cc(F)c1	binding	competition with immobilised ligand	1 µM	100
NS(=O)(=O)c1cc(NC(=O)C2(c3ccccc3Cl)CC2)ccc1Oc1cccc(Cl)c1	cell-free assay	competition with immobilised ligand	1 µM	81
FC(F)(F)Oc1cccc(-c2cnc3ccc(-c4ccncc4)nn23)c1	binding	competition with immobilised ligand	5 µM	100
COc1cccc(CNC(=O)c2nc3scc(COCc4ccc(C(=O)O)cc4)c3c(=O)[nH]2)c1	cell-free assay	competition with immobilised ligand	1 µM	100
CC1CCCN1c1nccc(-c2cnn3ncccc23)n1 (stereo not drawn)	binding	–	1 µM	100
Nc1ncc2c(n1)-c1c([nH]c3ccc(C#CC4CC4)cc13)CCCC2	binding	competition with immobilised ligand	1 µM	79
O=C(c1ccc(Nc2ncc(Cl)c(-c3cc4ccccc4s3)n2)cc1)N1CCC(N2CCCC2)CC1	binding	competition with immobilised ligand	1 µM	86
CC(=O)c1c(NS(C)(=O)=O)c2cc(-c3ccc(Cl)cc3)c(-c3ccc(Cl)cc3Cl)nc2n(C)c1=O	cell-free assay	competition with immobilised ligand	1 µM	96
CN(C)c1nccc(-c2cnn3ncccc23)n1	binding	–	1 µM	59
O=C(Nc1cccnn1)N1CC(C/C=C/c2cncc(Oc3ccc(C(F)(F)F)cn3)n2)C1	cell-free assay	competition with immobilised ligand	1 µM	0
O=C(NCCCN1CCOCC1)c1ccc(Nc2ncc(Cl)c(-c3ccc(Cl)s3)n2)cc1	binding	competition with immobilised ligand	1 µM	99
Cc1nc(Cc2cccc(C(F)(F)F)c2)sc1-c1ccc(C(N)=O)nc1	cell-free assay	competition with immobilised ligand	1 µM	100
c1cnn2ncc(-c3ccnc(N4CCC45COC5)n3)c2c1	binding	–	1 µM	64
O=C(c1ccc(Nc2ncc(Cl)c(-c3ccc(Cl)s3)n2)cc1)N1CCC(N2CCCC2)CC1	binding	competition with immobilised ligand	1 µM	100
